{"data": "Results from different studies", "cell line": "MDA-MB-231", "read-out": "cell growth or viability"}
{"SMILES": "O=C1Nc2ccccc2/C1=N/N=C/c1cccc([N+](=O)[O-])c1", "technique": "MTT", "time": "24 h", "IC50": "38.3 µg/mL"}
{"SMILES": "CC(=O)O[C@@]12CO[C@@H]1C[C@H](O)[C@@]1(C)C(=O)[C@H](O)C3=C(C)[C@@H](OC(=O)[C@H](O)[C@@H](NC(=O)OC(C)(C)C)c4ccccc4)C[C@@](O)([C@@H](OC(=O)c4ccccc4)[C@H]21)C3(C)C", "technique": "MTT", "time": "24 h", "IC50": "> 50 µg/mL"}
{"SMILES": "C[C@H]1[C@H](C)CC[C@]2(C(=O)O)CC[C@]3(C)C(=CC[C@@H]4[C@@]5(C)CC[C@H](O)C(C)(C)[C@@H]5CC[C@]43C)[C@H]12", "technique": "thymidine uptake", "time": "24 h", "IC50": "13.1 µM"}
{"SMILES": "Cc1ccc(S(=O)(=O)n2cc(/C=N/NC(=O)c3ccccc3)c3ccccc32)cc1", "technique": "MTT", "time": "48 h", "IC50": "24.1 µM"}
{"SMILES": "O=[N+]([O-])c1ccc(NC(=S)N/N=C/c2cccc3cc4ccccc4nc23)cc1", "technique": "MTT", "time": "48 h", "IC50": "> 50 µM"}
{"SMILES": "COc1cccc(NC(=O)Nc2ccc(Oc3nc4ccccc4n4cnnc34)cc2)c1", "technique": "MTT", "time": "24 h", "IC50": "21.7 µM"}
{"SMILES": "Cc1ccc(C(C)C)c(OC2=C(Cl)C(=O)c3ccccc3C2=O)c1", "technique": "MTT", "time": "24 h", "IC50": "60 µg/mL"}
{"SMILES": "Cc1ccc(S(=O)(=O)n2cc(/C=N/NC(=O)c3ccco3)c3ccccc32)cc1", "technique": "MTT", "time": "48 h", "IC50": "29.6 µM"}
{"SMILES": "CCCNC(=S)N/N=C/c1cccc2cc3ccccc3nc12", "technique": "MTT", "time": "48 h", "IC50": "> 50 µM"}
{"SMILES": "Cc1ccc(S(=O)(=O)n2cc(/C=N/NC(=O)c3ccccc3Br)c3ccccc32)cc1", "technique": "MTT", "time": "48 h", "IC50": "29.4 µM"}
{"SMILES": "Nc1ccn([C@@H]2O[C@H](CO)[C@@H](O)C2(F)F)c(=O)n1", "technique": "MTT", "time": "48 h", "IC50": "4.07 µg/mL"}
{"SMILES": "C[C@H]1[C@H](C)CC[C@]2(C)CC[C@]3(C)C(=CC(=O)[C@@H]4[C@@]5(C)CC[C@@H](O)[C@](C)(C(=O)NCc6cn(-c7ccc(Cl)cc7)nn6)[C@@H]5CC[C@]43C)[C@H]12", "technique": "MTT", "time": "24 h", "IC50": "106 µM"}
{"SMILES": "Cc1cc(NS(=O)(=O)c2ccc(NC(=O)/C(C#N)=C/c3ccc(N4CCOCC4)cc3)cc2)no1", "technique": "MTT", "time": "48 h", "IC50": "83.3 µM"}
{"SMILES": "COc1cccc2c1C(=O)c1c(O)c3c(c(O)c1C2=O)C[C@@](O)(C(=O)CO)C[C@@H]3O[C@H]1C[C@H](N)[C@H](O)[C@H](C)O1", "technique": "MTT", "time": "48 h", "IC50": "0.2 µM"}
{"SMILES": "CC(C)[C@@H]1NC(=O)/C(=C/c2cnc[nH]2)NC1=O", "technique": "SRB", "IC50": "> 15 µM"}
{"SMILES": "CC(=O)N1CCC(Nc2cc(C(=O)NC[C@H](O)CN3CCc4ccccc4C3)ncn2)CC1", "technique": "CCK-8", "time": "72 h", "IC50": "> 100 µM"}
{"SMILES": "CN1CCc2c(c3ccccc3n2Cc2ccc(C(=O)NO)cc2)C1", "technique": "CCK-8", "time": "48 h", "IC50": "24.7 µM"}
{"SMILES": "COc1ccc(NC(=S)N/N=C/c2cccc3cc4ccccc4nc23)cc1", "technique": "MTT", "time": "48 h", "IC50": "> 50 µM"}
{"SMILES": "CC(C)(C)c1cnc(CSc2cnc(NC(=O)C3CCN(C(=O)CCCCCCCN4Cc5cc6c(cc5C4)C(=O)N(C4CCC(=O)NC4=O)C6=O)CC3)s2)o1 (stereo not drawn)", "technique": "MTT", "IC50": "0.0796 µM"}
{"SMILES": "Cc1ccc(S(=O)(=O)n2cc(/C=N/NC(=O)c3cccnc3)c3ccccc32)cc1", "technique": "MTT", "time": "48 h", "IC50": "18.1 µM"}
{"SMILES": "C[C@H]1[C@H](C)CC[C@]2(C)CC[C@]3(C)C(=CC(=O)[C@@H]4[C@@]5(C)CC[C@@H](O)[C@](C)(C(=O)NCc6cn(-c7cccc(Br)c7)nn6)[C@@H]5CC[C@]43C)[C@H]12", "technique": "MTT", "time": "24 h", "IC50": "61.5 µM"}
{"SMILES": "CO[C@H]1[C@H](O[C@H]([C@H]2O[C@@H](n3ccc(=O)[nH]c3=O)[C@H](O)[C@@H]2O)[C@H](NCCCNC(=O)[C@@H](NC(=O)[C@@H](NC(=O)N[C@H](C(=O)O)C(C)C)[C@@H]2CCN=C(N)N2)[C@@H](OC(=O)CCCCCCCCCCCCN(O)C(=N)N)C(C)C)C(=O)O)O[C@H](CN)[C@H]1O", "technique": "WST-1", "IC50": "0.98 µM"}
{"SMILES": "Cc1ccc(S(=O)(=O)n2cc(/C=N/NC(=O)Cc3cc(F)cc(F)c3)c3ccccc32)cc1", "technique": "MTT", "time": "48 h", "IC50": "32.1 µM"}
{"SMILES": "C=CC(C)(C)c1[nH]cnc1/C=C1/NC(=O)[C@H](C(C)C)NC1=O", "technique": "SRB", "IC50": "> 15 µM"}
{"SMILES": "Cc1cc(NS(=O)(=O)c2ccc(NC(=O)/C(C#N)=C/c3ccncc3)cc2)no1", "technique": "MTT", "time": "48 h", "IC50": "116 µM"}
{"SMILES": "COc1ccccc1/C=N/N=C1\\C(=O)Nc2ccccc21", "technique": "MTT", "time": "24 h", "IC50": "41.2 µg/mL"}
{"SMILES": "C[C@H]1[C@H](C)CC[C@]2(C)CC[C@]3(C)C(=CC(=O)[C@@H]4[C@@]5(C)CC[C@@H](O)[C@](C)(C(=O)NCc6cn(-c7ccccc7)nn6)[C@@H]5CC[C@]43C)[C@H]12", "technique": "MTT", "time": "24 h", "IC50": "103 µM"}
{"SMILES": "O=C(Nc1ccc(Cl)cc1)Nc1ccc(Oc2nc3ccccc3n3cnnc23)cc1", "technique": "MTT", "time": "24 h", "IC50": "> 68 µM"}
{"SMILES": "CC(C)CNC(=S)N/N=C/c1cccc2cc3ccccc3nc12", "technique": "MTT", "time": "48 h", "IC50": "> 50 µM"}
{"SMILES": "COc1ccc(C(=O)N/N=C/c2cn(S(=O)(=O)c3ccc(C)cc3)c3ccccc23)cc1", "technique": "MTT", "time": "48 h", "IC50": "34.4 µM"}
{"SMILES": "Cc1cc(NS(=O)(=O)c2ccc(NC(=O)/C(C#N)=C/c3ccc(N4CCCC4)cc3)cc2)no1", "technique": "MTT", "time": "48 h", "IC50": "109 µM"}
{"SMILES": "Cc1ccc(S(=O)(=O)n2cc(/C=N/NC(=O)c3ccc([N+](=O)[O-])cc3)c3ccccc32)cc1", "technique": "MTT", "time": "48 h", "IC50": "38.6 µM"}
{"SMILES": "C[C@H]1[C@H](C)CC[C@]2(C)CC[C@]3(C)C(=CC(=O)[C@@H]4[C@@]5(C)CC[C@@H](O)[C@](C)(C(=O)NCc6cn(-c7ccc(Br)cc7)nn6)[C@@H]5CC[C@]43C)[C@H]12", "technique": "MTT", "time": "24 h", "IC50": "72.5 µM"}
{"SMILES": "CC(C)[C@@H]1NC(=O)[C@H](Cc2c[nH]cn2)NC1=O", "technique": "SRB", "IC50": "> 15 µM"}
{"SMILES": "C[C@H]1[C@H](C)CC[C@]2(C)CC[C@]3(C)C(=CC(=O)[C@@H]4[C@@]5(C)CC[C@@H](O)[C@](C)(C(=O)NCc6cn(-c7cccc(C(F)(F)F)c7)nn6)[C@@H]5CC[C@]43C)[C@H]12", "technique": "MTT", "time": "24 h", "IC50": "70.4 µM"}
{"SMILES": "Cc1ccc(S(=O)(=O)n2cc(/C=N/NC(=O)c3cccc(Cl)c3)c3ccccc32)cc1", "technique": "MTT", "time": "48 h", "IC50": "25.1 µM"}
